Ki and Ratio data for five compounds are collected here from ChEMBL document CHEMBL1129251 (J Med Chem, 1996).

Assay [1] concerns the target T1, Adrenergic receptor alpha-2 (Rattus norvegicus, UniProt P22086+P19328+P22909).
T1 sequence (P22086 whole entry): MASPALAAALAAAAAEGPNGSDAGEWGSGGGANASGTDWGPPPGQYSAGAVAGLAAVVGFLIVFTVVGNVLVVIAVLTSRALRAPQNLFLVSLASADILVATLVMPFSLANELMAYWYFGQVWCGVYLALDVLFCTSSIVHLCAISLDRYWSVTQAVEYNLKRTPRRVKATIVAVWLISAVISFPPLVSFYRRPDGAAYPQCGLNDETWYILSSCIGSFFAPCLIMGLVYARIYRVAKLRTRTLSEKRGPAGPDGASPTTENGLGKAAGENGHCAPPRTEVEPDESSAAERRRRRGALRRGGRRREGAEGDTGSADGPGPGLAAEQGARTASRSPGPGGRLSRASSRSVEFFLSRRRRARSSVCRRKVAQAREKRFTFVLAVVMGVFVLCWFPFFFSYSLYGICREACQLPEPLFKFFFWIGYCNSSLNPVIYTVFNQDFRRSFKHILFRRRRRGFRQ
T1 sequence (P19328 whole entry): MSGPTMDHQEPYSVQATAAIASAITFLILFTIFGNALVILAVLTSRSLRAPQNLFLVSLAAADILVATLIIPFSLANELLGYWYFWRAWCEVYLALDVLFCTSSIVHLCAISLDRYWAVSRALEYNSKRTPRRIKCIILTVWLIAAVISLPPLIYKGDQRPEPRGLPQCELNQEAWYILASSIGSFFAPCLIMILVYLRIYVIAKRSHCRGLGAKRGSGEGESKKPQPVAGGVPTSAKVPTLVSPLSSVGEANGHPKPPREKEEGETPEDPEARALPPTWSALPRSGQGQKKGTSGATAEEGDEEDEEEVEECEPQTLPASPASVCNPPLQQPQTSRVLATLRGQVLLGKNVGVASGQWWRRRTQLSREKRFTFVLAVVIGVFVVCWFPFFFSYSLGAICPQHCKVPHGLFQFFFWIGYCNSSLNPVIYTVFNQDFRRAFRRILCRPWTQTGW
T1 sequence (P22909 whole entry): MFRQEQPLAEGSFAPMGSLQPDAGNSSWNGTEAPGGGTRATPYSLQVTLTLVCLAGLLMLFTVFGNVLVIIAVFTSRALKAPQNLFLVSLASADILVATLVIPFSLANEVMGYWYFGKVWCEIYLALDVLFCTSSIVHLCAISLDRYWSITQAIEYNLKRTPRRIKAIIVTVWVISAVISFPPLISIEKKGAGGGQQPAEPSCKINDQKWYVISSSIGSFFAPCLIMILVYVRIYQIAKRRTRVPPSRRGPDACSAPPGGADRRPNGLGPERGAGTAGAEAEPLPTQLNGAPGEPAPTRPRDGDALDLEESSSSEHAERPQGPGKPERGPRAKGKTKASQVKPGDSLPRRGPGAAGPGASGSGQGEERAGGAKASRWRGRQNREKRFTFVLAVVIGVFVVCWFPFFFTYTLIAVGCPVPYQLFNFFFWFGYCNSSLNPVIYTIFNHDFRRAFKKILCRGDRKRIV
Kind of assay: Alpha-2 adrenergic receptor binding affinity was tested against membrane preparations of rat brain. In short, it runs like this: (§1)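 Rat frontal cortex membranes at about 500 µg/mL protein, labelled with [3H]rauwolscine in Tris buffer pH 7.4 containing 10 mM EDTA. Nonspecific binding set by 10 µM phentolamine. 30 °C for 30 min, then filtration and scintillation counting, in triplicate.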

Assay [2] in a line: Selectivity ratio of Ki of alpha-1 adrenergic receptor to alpha-2 receptor.
In assay [3] the target is T1, Adrenergic receptor alpha-2. The assay is described as follows: Alpha-2 adrenergic receptor binding affinity was tested against membrane preparations of rat brain using 0.2 nM [3H]rauwolscine as radioligand. In short, it runs like this: as §1
Assay [4] has as its target T2, Adrenergic receptor alpha-1 (Rattus norvegicus, UniProt P15823+P23944+P43140).
T2 sequence (P15823 whole entry): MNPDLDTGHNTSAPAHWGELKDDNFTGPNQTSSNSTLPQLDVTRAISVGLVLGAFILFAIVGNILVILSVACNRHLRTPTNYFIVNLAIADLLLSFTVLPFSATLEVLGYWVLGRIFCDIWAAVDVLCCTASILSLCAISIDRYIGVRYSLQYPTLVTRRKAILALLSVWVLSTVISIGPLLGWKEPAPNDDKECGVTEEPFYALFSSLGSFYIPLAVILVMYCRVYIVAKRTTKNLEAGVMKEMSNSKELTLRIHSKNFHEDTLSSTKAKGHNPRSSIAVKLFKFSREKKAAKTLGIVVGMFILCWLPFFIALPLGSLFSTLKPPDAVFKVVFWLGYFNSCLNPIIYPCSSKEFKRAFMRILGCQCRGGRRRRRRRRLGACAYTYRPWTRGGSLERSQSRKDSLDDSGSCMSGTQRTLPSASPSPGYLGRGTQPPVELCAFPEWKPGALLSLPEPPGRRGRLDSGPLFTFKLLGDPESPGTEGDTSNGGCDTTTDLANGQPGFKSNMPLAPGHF
T2 sequence (P23944 whole entry): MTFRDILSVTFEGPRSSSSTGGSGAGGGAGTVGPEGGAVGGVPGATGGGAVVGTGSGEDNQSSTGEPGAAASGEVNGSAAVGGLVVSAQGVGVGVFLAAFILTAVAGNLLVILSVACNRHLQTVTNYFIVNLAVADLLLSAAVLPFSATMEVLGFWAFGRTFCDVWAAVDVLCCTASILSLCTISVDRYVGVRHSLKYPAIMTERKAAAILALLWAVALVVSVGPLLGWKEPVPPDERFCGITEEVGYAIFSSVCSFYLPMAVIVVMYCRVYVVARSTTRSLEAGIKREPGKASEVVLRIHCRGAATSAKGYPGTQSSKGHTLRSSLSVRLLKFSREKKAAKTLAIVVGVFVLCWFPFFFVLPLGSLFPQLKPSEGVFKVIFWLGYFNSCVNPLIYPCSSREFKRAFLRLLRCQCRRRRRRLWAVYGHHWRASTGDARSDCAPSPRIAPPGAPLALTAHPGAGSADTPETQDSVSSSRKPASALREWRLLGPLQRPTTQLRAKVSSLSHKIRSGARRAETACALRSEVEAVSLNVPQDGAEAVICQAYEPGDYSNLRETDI
T2 sequence (P43140 whole entry): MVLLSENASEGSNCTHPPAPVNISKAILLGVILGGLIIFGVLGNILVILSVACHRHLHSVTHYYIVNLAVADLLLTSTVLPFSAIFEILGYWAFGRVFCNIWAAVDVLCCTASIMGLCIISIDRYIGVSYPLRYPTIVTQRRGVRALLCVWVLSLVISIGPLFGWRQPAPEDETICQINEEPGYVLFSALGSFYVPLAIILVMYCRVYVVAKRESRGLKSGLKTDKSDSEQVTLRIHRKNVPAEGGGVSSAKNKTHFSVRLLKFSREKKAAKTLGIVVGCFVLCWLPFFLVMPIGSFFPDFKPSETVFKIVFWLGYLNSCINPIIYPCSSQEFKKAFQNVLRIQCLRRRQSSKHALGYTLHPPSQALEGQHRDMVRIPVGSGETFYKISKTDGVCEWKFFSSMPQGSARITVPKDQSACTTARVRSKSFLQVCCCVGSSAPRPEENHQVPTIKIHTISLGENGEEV
Kind of assay: Alpha-1 adrenergic receptor binding affinity in rat brain membranes. The assay is classed as cell membranes. In short, it runs like this: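 Rat frontal cortex membranes, washed in 50 mM Tris-HCl/10 mM MgCl2 pH 7.4, at about 300 µg/mL protein. Labelled with 0.1 nM [3H]prazosin in the same buffer. Nonspecific binding set by 10 µM phentolamine. 30 °C for 30 min, then filtration and scintillation counting, in triplicate.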

As a reminder, the Ki is a dissociation constant, usually derived from enzyme kinetics or from competition with a known ligand. A low value points to tighter binding.

Take `Cc1cccc(C(C)c2c[nH]cn2)c1C` (configuration not stated) [MEDETOMIDINE]: the Ki in assay [1] turned out to be 25 nM.
For `CCC(c1c[nH]cn1)c1cccc2ccccc12` (configuration not stated), in assay [2], the Ratio came to 3.48. The Ki worked out at 165 nM in assay [3] and 574 nM in assay [4].
As to `C=C(c1c[nH]cn1)c1cccc2ccccc12`, the Ratio in assay [2] worked out at 14.2. For the same compound, the results for the Ki in assay [3] and in assay [4] were 122 nM and 1734 nM, respectively.
For `C/C=C(/c1c[nH]cn1)c1cccc2ccccc12` the same measures were 0.26, 1474 nM and 387 nM.
As for `C[C@H](N)[C@H](O)c1ccc(O)c(O)c1` [LEVONORDEFRIN], the Ki in assay [1] turned out to be 205 nM; in assay [4], 9221 nM.
